Laboratory results taken from ChEMBL document CHEMBL3627695, “1-Benzyl-2-methyl-3-indolylmethylene barbituric acid derivatives: Anti-cancer agents that target nucleophosmin 1 (NPM1)” (Bioorg Med Chem, 2015).
Active and inactive are the calls of the source. No cut-off for these calls is given here.

Legend:
SK-OV-3 = assay: Anticancer activity against human SKOV3 cells after 48 hrs by sulforhodamine B assay; format: functional; settings: SK-OV-3, 48 h
Outline: (§1)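 NCI-60 human tumour cell line panel. Compounds dissolved in DMSO/H2O and tested at five 10-fold dilutions (10⁻⁴ M to 10⁻⁸ M) for 48 hr. GI50 is the molar concentration giving 50% reduction in net cell growth relative to cell numbers on day 0.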

IGROV-1 = assay: Anticancer activity against human IGROV1 cells after 48 hrs by sulforhodamine B assay; format: functional; settings: IGROV-1, 48 h; outline: as §1
A498 = assay: Anticancer activity against human A498 cells after 48 hrs by sulforhodamine B assay; format: functional; settings: A498, 48 h; outline: as §1
[1] = Anticancer activity against human NCI-ADR-RES cells after 48 hrs by sulforhodamine B assay; format: functional; outline: as §1
[2] = Anticancer activity against human HOP92 cells after 48 hrs by sulforhodamine B assay; format: functional; settings: HOP-92, 48 h; outline: as §1
CAKI-1 = assay: Anticancer activity against human Caki1 cells after 48 hrs by sulforhodamine B assay; format: functional; settings: CAKI-1, 48 h; outline: as §1
ACHN = assay: Anticancer activity against human ACHN cells after 48 hrs by sulforhodamine B assay; format: functional; outline: as §1
M14 = assay: Anticancer activity against human M14 cells after 48 hrs by sulforhodamine B assay; format: functional; settings: M14, 48 h; outline: as §1
[3] = Anticancer activity against human MOLT4 cells after 48 hrs by sulforhodamine B assay; format: functional; settings: MOLT-4, 48 h; outline: as §1
TK-10 = assay: Anticancer activity against human TK10 cells after 48 hrs by sulforhodamine B assay; format: functional; settings: TK-10, 48 h
Outline: (§2)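 NCI-60 panel protocol. Compounds were dissolved in DMSO/H2O and tested at five 10-fold concentrations (10⁻⁴ to 10⁻⁸ M) with 48 hr incubation. GI50 is the molar concentration giving a 50% reduction in net cell growth relative to cell numbers on day 0.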

T47D = assay: Anticancer activity against human T47D cells after 48 hrs by sulforhodamine B assay; format: functional; outline: as §2
[4] = Anticancer activity against human RPMI8226 cells after 48 hrs by sulforhodamine B assay; format: functional; settings: RPMI-8226, 48 h; outline: as §1
SK-MEL-5 = assay: Anticancer activity against human SK-MEL-5 cells after 48 hrs by sulforhodamine B assay; format: functional; settings: SK-MEL-5, 48 h; outline: as §1
SN12C = assay: Anticancer activity against human SN12C cells after 48 hrs by sulforhodamine B assay; format: functional; outline: as §1
[5] = Anticancer activity against human Hs 578T cells after 48 hrs by sulforhodamine B assay; format: functional; outline: as §1
OVCAR-4 = assay: Anticancer activity against human OVCAR4 cells after 48 hrs by sulforhodamine B assay; format: functional; settings: OVCAR-4, 48 h; outline: as §1
U-251 = assay: Anticancer activity against human U251 cells after 48 hrs by sulforhodamine B assay; format: functional; settings: U-251, 48 h; outline: as §2
SNB-19 = assay: Anticancer activity against human SNB19 cells after 48 hrs by sulforhodamine B assay; format: functional; settings: SNB-19, 48 h; outline: as §1
MCF7 = assay: Anticancer activity against human MCF7 cells after 48 hrs by sulforhodamine B assay; format: functional; settings: MCF7, 48 h; outline: as §1
SNB-75 = assay: Anticancer activity against human SNB75 cells after 48 hrs by sulforhodamine B assay; format: functional; settings: SNB-75, 48 h; outline: as §1
MDA-MB-468 = assay: Anticancer activity against human MDA-MB-468 cells after 48 hrs by sulforhodamine B assay; format: functional; settings: MDA-MB-468, 48 h; outline: as §1
NCI-H226 = assay: Anticancer activity against human NCI-H226 cells after 48 hrs by sulforhodamine B assay; format: functional; settings: NCI-H226, 48 h; outline: as §1
SF-268 = assay: Anticancer activity against human SF268 cells after 48 hrs by sulforhodamine B assay; format: functional; settings: SF-268, 48 h; outline: as §1
[6] = Anticancer activity against human LOXIMVI cells after 48 hrs by sulforhodamine B assay; format: functional; settings: LOX IMVI; outline: as §1
NCI-H322M = assay: Anticancer activity against human NCI-H322M cells after 48 hrs by sulforhodamine B assay; format: functional; outline: as §1
NCI-H522 = assay: Anticancer activity against human NCI-H522 cells after 48 hrs by sulforhodamine B assay; format: functional; settings: NCI-H522, 48 h; outline: as §1
DU-145 = assay: Anticancer activity against human DU145 cells after 48 hrs by sulforhodamine B assay; format: functional; settings: DU-145, 48 h; outline: as §1
CCRF-CEM = assay: Anticancer activity against human CCRF-CEM cells after 48 hrs by sulforhodamine B assay; format: functional; outline: as §1
SK-MEL-2 = assay: Anticancer activity against human SK-MEL-2 cells after 48 hrs by sulforhodamine B assay; format: functional; settings: SK-MEL-2, 48 h; outline: as §1
SK-MEL-28 = assay: Anticancer activity against human SK-MEL-28 cells after 48 hrs by sulforhodamine B assay; format: functional; settings: SK-MEL-28, 48 h; outline: as §1
A549 = assay: Anticancer activity against human A549/ATCC cells after 48 hrs by sulforhodamine B assay; format: functional; settings: A549, 48 h; outline: as §1
K562 = assay: Anticancer activity against human K562 cells after 48 hrs by sulforhodamine B assay; format: functional; settings: K562, 48 h; outline: as §1
UACC-257 = assay: Anticancer activity against human UACC257 cells after 48 hrs by sulforhodamine B assay; format: functional; settings: UACC-257, 48 h; outline: as §2
[7] = Anticancer activity against human SF539 cells after 48 hrs by sulforhodamine B assay; format: functional; settings: SF-539, 48 h; outline: as §1
786-0 = assay: Anticancer activity against human 786-0 cells after 48 hrs by sulforhodamine B assay; format: functional; settings: 786-0, 48 h; outline: as §1
[8] = (§3) Anticancer activity against human OCI-AML3 cells expressing mutant NPM1 assessed as apoptosis for 48 hrs by annexin-V and TO-PRO3 staining based flow cytometry; format: functional, cell-based; settings: OCI-AML-3, 48 h
Outline: (§4)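 OCI-AML3 cells (NPM1c+) in logarithmic growth, passaged 2–3 times weekly. Cells were exposed to the indicated compound concentrations for 48 hr, then stained with annexin V and TO-PRO 3. Percent apoptotic cells was read by flow cytometry. AP50 is the concentration at which 50% of cells undergo apoptosis.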

KM12 = assay: Anticancer activity against human KM12 cells after 48 hrs by sulforhodamine B assay; format: functional; settings: KM12, 48 h; outline: as §1
BT-549 = assay: Anticancer activity against human BT549 cells after 48 hrs by sulforhodamine B assay; format: functional; settings: BT-549, 48 h; outline: as §1
HCT-15 = assay: Anticancer activity against human HCT15 cells after 48 hrs by sulforhodamine B assay; format: functional; settings: HCT-15, 48 h; outline: as §1
HL-60(TB) = assay: Anticancer activity against human HL-60(TB) cells after 48 hrs by sulforhodamine B assay; format: functional; settings: HL-60, 48 h; outline: as §1
OVCAR-8 = assay: Anticancer activity against human OVCAR8 cells after 48 hrs by sulforhodamine B assay; format: functional; settings: OVCAR-8, 48 h; outline: as §1
MDA-MB-231 = assay: Anticancer activity against human MDA-MB-231 cells after 48 hrs by sulforhodamine B assay; format: functional; settings: MDA-MB-231, 48 h; outline: as §1
[9] = Anticancer activity against human SF295 cells after 48 hrs by sulforhodamine B assay; format: functional; settings: SF-295, 48 h; outline: as §1
UO-31 = assay: Anticancer activity against human UO31 cells after 48 hrs by sulforhodamine B assay; format: functional; settings: UO-31, 48 h; outline: as §2
OVCAR-3 = assay: Anticancer activity against human OVCAR3 cells after 48 hrs by sulforhodamine B assay; format: functional; settings: OVCAR-3, 48 h; outline: as §1
Malme-3M = assay: Anticancer activity against human MALME-3M cells after 48 hrs by sulforhodamine B assay; format: functional; outline: as §1
[10] = Anticancer activity against human HCC2998 cells after 48 hrs by sulforhodamine B assay; format: functional; settings: HCC 2998, 48 h; outline: as §1
HOP-62 = assay: Anticancer activity against human HOP62 cells after 48 hrs by sulforhodamine B assay; format: functional; settings: HOP-62, 48 h; outline: as §1
NCI-H460 = assay: Anticancer activity against human NCI-H460 cells after 48 hrs by sulforhodamine B assay; format: functional; settings: NCI-H460, 48 h; outline: as §1
[11] = Anticancer activity against human RXF393 cells after 48 hrs by sulforhodamine B assay; format: functional; settings: RXF 393, 48 h; outline: as §1
MDA-MB-435 = assay: Anticancer activity against human MDA-MB-435 cells after 48 hrs by sulforhodamine B assay; format: functional; settings: MDA-MB-435, 48 h; outline: as §1
HT-29 = assay: Anticancer activity against human HT-29 cells after 48 hrs by sulforhodamine B assay; format: functional; settings: HT-29, 48 h; outline: as §1
[12] = Anticancer activity against human COLO205 cells after 48 hrs by sulforhodamine B assay; format: functional; settings: COLO 205, 48 h; outline: as §1
SW-620 = assay: Anticancer activity against human SW620 cells after 48 hrs by sulforhodamine B assay; format: functional; settings: SW-620, 48 h; outline: as §2
HCT-116 = assay: Anticancer activity against human HCT116 cells after 48 hrs by sulforhodamine B assay; format: functional; settings: HCT-116, 48 h; outline: as §1
OVCAR-5 = assay: Anticancer activity against human OVCAR5 cells after 48 hrs by sulforhodamine B assay; format: functional; settings: OVCAR-5, 48 h; outline: as §1
SR = assay: Anticancer activity against human SR cells after 48 hrs by sulforhodamine B assay; format: functional; outline: as §2
OCI-AML-3 = assay: as §3; format: functional, cell-based; outline: as §4

Cc1c(C=C2C(=O)NC(=S)NC2=O)c2ccccc2n1Cc1ccc(C#N)cc1
GI50 (SK-OV-3): 2.98 µM
GI50 (IGROV-1): 1.61 µM
GI50 (A498): 0.22 µM
GI50 [1]: 3.83 µM
GI50 [2]: 1.28 µM
GI50 (CAKI-1): 2.21 µM
GI50 (ACHN): 1.7 µM
GI50 (M14): 1.61 µM
GI50 [3]: 1.82 µM
GI50 (TK-10): 1.37 µM
GI50 (T47D): 2.54 µM
GI50 [4]: 0.57 µM
GI50 (SK-MEL-5): 1.84 µM
GI50 (SN12C): 1.4 µM
GI50 [5]: 1.22 µM
GI50 (OVCAR-4): 1.59 µM
GI50 (U-251): 1.61 µM
GI50 (SNB-19): 1.77 µM
GI50 (MCF7): 1.28 µM
GI50 (SNB-75): 2.04 µM
GI50 (MDA-MB-468): 0.38 µM
GI50 (NCI-H226): 1.79 µM
GI50 (SF-268): 1.6 µM
GI50 [6]: 0.9 µM
GI50 (NCI-H322M): 1.93 µM
GI50 (NCI-H522): 1.75 µM
GI50 (DU-145): 1.71 µM
GI50 (CCRF-CEM): 0.84 µM
GI50 (SK-MEL-2): 2.17 µM
GI50 (SK-MEL-28): 2.08 µM
GI50 (A549): 2.48 µM
GI50 (K562): 1.77 µM
GI50 (UACC-257): 1.67 µM
GI50 [7]: 1.29 µM
GI50 (786-0): 1.76 µM
AC50 [8]: 2.72 µM
GI50 (KM12): 1.74 µM
GI50 (BT-549): 1.87 µM
GI50 (HCT-15): 1.74 µM
GI50 (HL-60(TB)): 1.08 µM
GI50 (OVCAR-8): 1.32 µM
GI50 (MDA-MB-231): 1.64 µM
GI50 [9]: 1.88 µM
GI50 (UO-31): 1.46 µM
GI50 (OVCAR-3): 1.58 µM
GI50 (Malme-3M): 2.5 µM
GI50 [10]: 1.79 µM
GI50 (HOP-62): 1.96 µM
GI50 (NCI-H460): 2.01 µM
GI50 [11]: 1.53 µM
GI50 (MDA-MB-435): 1.49 µM
GI50 (HT-29): 1.76 µM
GI50 [12]: 1.73 µM
GI50 (SW-620): 1.36 µM
GI50 (HCT-116): 1.29 µM
GI50 (OVCAR-5): 1.84 µM
GI50 (SR): 0.56 µM

COC(=O)c1ccc(Cn2c(C)c(C=C3C(=O)NC(=O)NC3=O)c3ccccc32)cc1
Activity (OCI-AML-3): inactive

Cc1c(C=C2C(=O)NC(=O)NC2=O)c2ccccc2n1Cc1ccc(C#N)cc1
Activity (OCI-AML-3): inactive
